{
  "source": "PubChem BioAssay AID1217",
  "about": "(Sanford-Burnham Center for Chemical Genomics, 2008)",
  "note": "Out of some 190,000 compounds screened, about 1,300 (0.68%) were called active. This is one part of a sample in which actives are shown more often than they occur. A number with no mark means an inactive call.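 How the source made its calls: active means primary screen inhibition at 20 µM above a set limit (cut at about 50% in these data); inactive means the rest.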",
  "data": [
    {"tested_on": "diaphorase (Clostridium kluyveri)", "experiment": "diaphorase inhibitors and chemical oxidizers, primary screen, counter-screen for diaphorase-coupled primary assays, biochemical, uHTS, resorufin fluorescence (AID 1217);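 further: plate controls were DMSO with full reaction for no effect and wells lacking NADH for full effect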", "settings": "diaphorase resazurin-to-resorufin fluorescence, NADH, 16 min; at 20 µM; stronger effect = higher value; bacterial (C. kluyveri) enzyme, not human", "in_short": "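System: Diaphorase enzyme from Clostridium kluyveri | Amount: Enzyme working solution with 0.14 U/mL diaphorase | Benchmarks: No-NADH positive control and DMSO neutral control | Signal: Fluorescence of resorufin formed from resazurin, Ex 544/Em 590 nm | Schedule: 16-min room-temperature incubation before reading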", "values": [
      {"smiles": "Cc1ccc(O)c(NC(=S)NC(=O)COc2ccc(Br)cc2)c1", "inhibition": "1.8%"},
      {"smiles": "COc1ccc(C(=O)NC(=S)NNC(=O)c2c(-c3ccccc3)noc2C)cc1", "inhibition": "38.4%"},
      {"smiles": "O=C(Cc1ccccc1)NCC1OCCc2ccccc21", "note": "(stereo not drawn)", "inhibition": "24.1%"},
      {"smiles": "OCCC1CN(Cc2cccc(OC3CCCC3)c2)CCN1Cc1ccsc1", "note": "(stereo not drawn)", "inhibition": "8.6%"},
      {"smiles": "COc1cccc(-n2cc(C(=O)O)c3ccccc3c2=O)c1", "inhibition": "6.7%"},
      {"smiles": "O=C(N/N=C/c1ccc2c(c1)OCO2)C(=O)N1CCCC1", "inhibition": "-1.9%"},
      {"smiles": "CC(=O)NC(Cc1ccccc1)C(=O)NC1CCN(c2ncccc2[N+](=O)[O-])CC1", "note": "(stereo not drawn)", "inhibition": "15.7%"},
      {"smiles": "CN(C(=O)c1c(Cl)cnn1C)C12CC3CC(CC(C3)C1)C2", "inhibition": "3.9%"},
      {"smiles": "Cc1nn(-c2ccccc2)c(C)c1C(=O)OCC(=O)NC(=O)NC1CCCCC1", "inhibition": "57.3% (active)"},
      {"smiles": "O=[N+]([O-])c1cccc(-c2nnc3c4ccccc4c4ccccc4n23)c1", "inhibition": "3.7%"},
      {"smiles": "O=C(COC(=O)c1cc([N+](=O)[O-])ccc1NCc1ccccc1)NC1CCCCC1", "inhibition": "3%"},
      {"smiles": "O=C(NNC(=O)C1CCN(c2ncccn2)CC1)c1ccccc1", "inhibition": "-1.9%"},
      {"smiles": "CCc1cc(C(N)=O)c(NC(=O)c2ccc(OC)cc2)s1", "inhibition": "21.1%"},
      {"smiles": "COc1ccc(N(C)S(=O)(=O)c2cccc3nsnc23)cc1", "inhibition": "3.7%"},
      {"smiles": "Cc1coc(C)c1C(=O)CC1(O)C(=O)N(C)c2ccc(Cl)cc21", "note": "(stereo not drawn)", "inhibition": "51.4% (active)"},
      {"smiles": "COCCCNC(=O)Cn1c(=O)n(Cc2ccccc2Cl)c(=O)c2cc(OC)c(OC)cc21", "inhibition": "9.4%"},
      {"smiles": "CN(Cc1ccccc1)C(=O)COC(=O)c1ccccc1Nc1ccccc1", "inhibition": "28.3%"},
      {"smiles": "C/C(O)=C\\c1nc(=O)c2c(C)cc(C)nc2n1-c1ccccc1", "inhibition": "13.4%"},
      {"smiles": "CC(=O)Nc1cccc(-c2nc3ccccc3s2)c1C", "inhibition": "6.8%"},
      {"smiles": "O=c1[nH]c(=S)[nH]c2[nH]c(=S)[nH]c12", "inhibition": "87.4% (active)"},
      {"smiles": "O=C(Cn1nnc(-c2ccccc2)n1)NCc1ccc2c(c1)OCO2", "inhibition": "-5.8%"},
      {"smiles": "CN(C(=O)CSc1nnc(Nc2ccccc2)s1)C1CCS(=O)(=O)C1", "note": "(stereo not drawn)", "inhibition": "15%"},
      {"smiles": "C(=N/Nc1cc(N2CCOCC2)nc(N2CCOCC2)n1)/c1ccccc1", "inhibition": "65.9% (active)"},
      {"smiles": "COC(=O)c1ccc(C(=O)OC)c(NC(=S)N2CCN(c3ccc(F)cc3)CC2)c1", "inhibition": "11.5%"},
      {"smiles": "CCn1cc(C(=O)NCc2ccc3c(c2)OCO3)c2cc(OC)c(OC)cc2c1=O", "inhibition": "59.4% (active)"},
      {"smiles": "O=c1[nH]n2c(=O)c3c([nH]c2c1N=Nc1ccccc1)CCC3", "inhibition": "20.3%"},
      {"smiles": "COc1ccc(OC)c2[nH]c(=O)c(CCNC(=O)C(C)(C)C)cc12", "inhibition": "2.9%"},
      {"smiles": "Cc1[nH]n(-c2ccccc2)c(=O)c1/C=N/NC(=O)c1ccoc1C", "inhibition": "50.1% (active)"}
    ]}
  ]
}
